Compounds with a hit are over-represented: about 2.3% of the library has one in this group of screens.
MPTP inh: mitochondrial permeability transition pore inhibitors, primary screen, biochemical, isolated mouse mitochondria, absorbance | Ca2+ swelling absorbance, 30 min | inhibition, % at 10 µM | hit rate 1.4% among 360,000;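 active means inhibition of 50% or more, scaled per plate between neutral and stimulator controls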;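 further: 0% = DMSO wells given calcium and 100% = 1 mM EGTA wells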
SKN-1 inh: suppressors of acrylamide-induced Pgst-4::GFP reporter in worms, primary screen, SKN-1 inhibitor project, whole organism, uHTS, GFP/RFP fluorescence ratio, strain VP596 | C. elegans VP596 Pgst-4::GFP/RFP ratio, 24 h | inhibition, % at 21.8 µM | hit rate 0.49% among 360,000 | AID 624304, 2012;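 active means interference check ratio from 0.5 to 1.5 plus GFP to RFP signal ratio inhibition reaching or exceeding a fixed threshold, cut at about 30% in these data, passing the limit was not always enough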
ATG4B inh: ATG4B protease inhibitors, primary screen, biochemical, fluorescence, uHTS; Cysteine protease ATG4B (Homo sapiens), Q9Y4P1; ATG4B cleavage of LC3-PLA2, NBD-HPC fluorescence, 1 h; inhibition, % at 8.33 µM; hit rate 0.51% among 340,000; AID 504462, 2011; in the data active means inhibition above about 40%
Target sequence (Q9Y4P1 whole entry, looked up): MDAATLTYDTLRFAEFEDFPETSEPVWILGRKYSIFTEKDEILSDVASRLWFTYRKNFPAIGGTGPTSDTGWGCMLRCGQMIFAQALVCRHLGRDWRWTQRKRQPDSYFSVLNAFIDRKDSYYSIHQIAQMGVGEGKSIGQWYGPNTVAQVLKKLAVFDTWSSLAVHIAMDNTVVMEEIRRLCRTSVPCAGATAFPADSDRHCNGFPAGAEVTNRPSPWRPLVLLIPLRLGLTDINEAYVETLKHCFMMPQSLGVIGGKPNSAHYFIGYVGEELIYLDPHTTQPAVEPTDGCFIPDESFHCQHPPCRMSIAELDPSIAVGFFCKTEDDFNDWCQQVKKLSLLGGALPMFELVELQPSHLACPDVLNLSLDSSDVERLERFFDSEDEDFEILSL
MT1-MMP act inh: blockers of MT1-MMP proenzyme processing, primary screen, HT1080 RFP-PRO-GFP cells, GFP/RFP fluorescence. hit rate 0.061% among 360,000. Matrix metalloproteinase-14 (Homo sapiens), P50281. GFP/RFP ratio fluorescence, overnight; percent of plate control window, DMSO zero. GFP/RFP ratio change, % at 20 µM;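 active means GFP/RFP ratio change of at least 30% with cell ATP level not reduced by more than half and red fluorescence within 50% of control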
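Assay system: HT1080 cells carrying an RFP-PRO-GFP reporter | Dosing: Single dose of 20 µM compound, 1% DMSO final | Incubation: Cells overnight before dosing, compound overnight, 37 °C, 5% CO2 | Evaluation: GFP/RFP fluorescence ratio | Control set: DMSO and RFP-L50D-GFP cell wells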
MPTP counter: fluorescence retest of MPTP screen hits in isolated mitochondria, single concentration | shares compounds with MPTP inh | membrane potential, Rhodamine 123 fluorescence | inhibition, % at 10 µM | hit rate 78% among 5,000; in the data active means inhibition above about 22%;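 further: 0% = DMSO vehicle and 100% = positive control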
An asterisk follows results filed as active.

For CCCCc1ccc(C2C3=C(CC(C)(C)CC3=O)NC3=C2C(=O)c2ccccc23)cc1 (stereo not drawn) the results were MPTP inh 71*, SKN-1 inh 5, ATG4B inh 14, MT1-MMP act inh -26 and MPTP counter 53*.
For COc1ccccc1C(CNc1nc(C(F)(F)F)nc2ccccc12)N(C)C (stereo not drawn) the results were MPTP inh -1, SKN-1 inh 24, ATG4B inh -12 and MT1-MMP act inh -1.
For Cc1ccc(OCCNC(=O)c2cc(C(=O)NCCOc3ccc(C)cc3)cc([N+](=O)[O-])c2)cc1 the results were MPTP inh 74*, SKN-1 inh -3, ATG4B inh 0, MT1-MMP act inh -8 and MPTP counter 83*.
`CC(Cc1cccs1)NC(=O)Nc1cccc(Cl)c1` (stereo not drawn) gave MPTP inh 87*, SKN-1 inh 20, ATG4B inh -10, MT1-MMP act inh 0 and MPTP counter 86*.
Screening Cc1cc(C)cc(-c2nnc(SCC(=O)NCC3CCCO3)o2)c1 (stereo not drawn) returned MPTP inh -1, SKN-1 inh -12, ATG4B inh 1 and MT1-MMP act inh 3.
For Cc1cc(F)ccc1S(=O)(=O)Nc1ccccc1C(=O)Nc1ccccc1-c1nc2ccccc2[nH]1 the results were MPTP inh 72*, SKN-1 inh -1, ATG4B inh -5, MT1-MMP act inh -19 and MPTP counter 69*.
CCOC(=O)c1c(-c2cccs2)csc1NC(=O)CN(CC)CC was read as MPTP inh 9, SKN-1 inh 12, ATG4B inh 4 and MT1-MMP act inh -6.
`CCOc1ccc(C(=O)NNC(=O)CCNC(=O)c2ccc(Br)cc2)cc1OC` gave MPTP inh -1, SKN-1 inh 7, ATG4B inh 6 and MT1-MMP act inh -2.
For Cc1sc2ncnc(NC3CCN(Cc4ccccc4)CC3)c2c1C the results were MPTP inh 91*, SKN-1 inh 2, ATG4B inh 9, MT1-MMP act inh -6 and MPTP counter 71*.
`COc1cc2c(cc1OC)CN(C(=O)CCNS(=O)(=O)c1ccccc1F)CC2` gave MPTP inh 1, SKN-1 inh 7, ATG4B inh -1 and MT1-MMP act inh 1.
For CCOC(=O)C1(Cc2ccc(Cl)cc2)CCN(C(C)Cc2ccc(O)c(OC)c2)CC1 (stereo not drawn) the results were MPTP inh 95*, SKN-1 inh -1, ATG4B inh 1, MT1-MMP act inh -1 and MPTP counter 95*.
Screening CC1CC(C)CN(C(=O)COC(=O)CN2C(=O)c3ccccc3C2=O)C1 (stereo not drawn) returned MPTP inh 0, SKN-1 inh 7, ATG4B inh -5 and MT1-MMP act inh 0.
Screening COc1cccc(NC(=O)CSc2ncnc3c2cnn3Cc2ccccc2)c1 returned MPTP inh 55*, SKN-1 inh 15, ATG4B inh -8, MT1-MMP act inh -1 and MPTP counter 40*.
Screening CN(C)c1ccc(NC(=O)Nc2csc3ccccc23)cc1 returned MPTP inh 52*, SKN-1 inh 15, ATG4B inh -15, MT1-MMP act inh 2 and MPTP counter 54*.
For CCc1ccc(OCCCCN(C)Cc2ccccc2)cc1 the results were MPTP inh 2, SKN-1 inh -2, ATG4B inh 7 and MT1-MMP act inh 12.
CN1CCN(c2ccc(-c3ccnn3C(=O)Nc3cccc(C(F)(F)F)c3)cc2)CC1 was read as MPTP inh 87*, SKN-1 inh 9, ATG4B inh 6, MT1-MMP act inh 2 and MPTP counter 100*.
For Cc1cc(C)c2c3c(cn2n1)c(=O)n(C)c(=O)n3C the results were MPTP inh 0, SKN-1 inh -7, ATG4B inh -6 and MT1-MMP act inh 0.
O=C(CNC(=O)c1ccc(Cl)cc1)c1ccc(Br)cc1 was read as MPTP inh 1, SKN-1 inh -1, ATG4B inh -5 and MT1-MMP act inh 2.
For COc1ccc(NC(=O)c2cc(-c3ccco3)on2)cc1 the results were MPTP inh 1, SKN-1 inh 16, ATG4B inh 31 and MT1-MMP act inh 3.
Screening N=c1c2c3c(sc2ncn1Nc1ccccc1)CCC3 returned MPTP inh 2, SKN-1 inh -8, ATG4B inh 0 and MT1-MMP act inh 2.
Screening Cc1ccc(C)c(OCCC(=O)OC(C)C(=O)Nc2c(C)n(C)n(-c3ccccc3)c2=O)c1 (stereo not drawn) returned MPTP inh 0, SKN-1 inh 4, ATG4B inh -8 and MT1-MMP act inh 3.
For C=CC[n+]1c(-c2ccc(OCC)cc2)csc1NNC(=O)Nc1ccccc1 the results were MPTP inh 66*, SKN-1 inh 7, ATG4B inh 1, MT1-MMP act inh -26 and MPTP counter 79*.
CCN(CC)C(=O)c1ccc(COc2ccc(Cl)c(C)c2)o1 was read as MPTP inh 91*, SKN-1 inh -3, ATG4B inh 5, MT1-MMP act inh -3 and MPTP counter 85*.
`Cc1cc(-n2c(C)cc(C(=O)CSc3ncnc4ccccc34)c2C)no1` gave MPTP inh 97*, SKN-1 inh -14, ATG4B inh -19, MT1-MMP act inh 2 and MPTP counter 88*.
For OC(c1ccc2ccccc2c1)c1ncc(-c2cccc3ccccc23)[nH]1 (stereo not drawn) the results were MPTP inh 4, SKN-1 inh 17 and MT1-MMP act inh 1.
For CCc1cccc(CC)c1NC(=O)C1CCN(C(=O)c2ccco2)CC1 the results were MPTP inh -3, SKN-1 inh 1, ATG4B inh -6 and MT1-MMP act inh 2.
Screening Cc1ccc(S(=O)(=O)NCc2ccncc2)cc1C returned MPTP inh 77*, SKN-1 inh 3, ATG4B inh 1, MT1-MMP act inh -5 and MPTP counter 76*.
`Cc1ccc(NC(=S)Nc2cccc3ccccc23)cc1F` gave MPTP inh 64*, SKN-1 inh 12, ATG4B inh 3, MT1-MMP act inh -1 and MPTP counter 84*.

High-throughput results deposited in PubChem BioAssay by Sanford-Burnham Center for Chemical Genomics.
